Assay results as given in paper PMC4316201 (Gastroenterology, 2014).

Columns and labels:
[1] = system: human beings; settings: cited from earlier work
[2] = system: healthy men; assay type: in vivo, human beings; settings: study A
Summary of the method: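 Six healthy normoglycemic, normolipidemic men took part in a randomized, single-blind crossover (visits 4 weeks apart). After an overnight fast, liquid mixed-macronutrient formula was infused nasoduodenally for 15 h from 4 AM. A pancreatic clamp (somatostatin, insulin, glucagon, growth hormone) started at 7 AM. At 9 AM came primed constant d3-leucine for 10 h plus s.c. GLP-2 1500 ug or placebo. AUC covered the first 3 h. Multicompartmental modelling gave FCR.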

[3] = system: healthy men; assay type: in vivo, human beings; settings: study B
Summary of the method: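 Six healthy men were studied in a randomized, single-blind crossover (visits 4 weeks apart). At 7 am they drank a liquid meal containing 120,000 IU retinyl palmitate, with no food thereafter. At 2 pm (T = 0, 7 h post-meal) they received s.c. GLP-2 1500 mcg or placebo, with blood sampled for 3 h. TRL TG, retinyl palmitate and apoB-48 were measured. Incremental AUC over 0–3 h used the T = 0 concentration as baseline.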

[4] = Plasma total GLP-2 concentration after subcutaneous GLP-2; assay type: in vivo, human beings; settings: 1500 μg of GLP-2 subcutaneously
Summary of the method: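 Plasma total GLP-2 was measured during the study A visits in healthy men (randomized, single-blind crossover, visits 4 weeks apart). After an overnight fast, subjects received nasoduodenal formula feeding under a pancreatic clamp, then a single subcutaneous GLP-2 dose (1500 ug) or placebo at 9 AM. Sampling continued over the kinetic study.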

[5] = system: human beings; settings: intravenous infusion of native GLP-2, human beings; cited from earlier work
[6] = GLP-2 1500 μg s.c. single dose, n = 6, vs placebo P = .03
[7] = GLP-2 1500 μg s.c., n = 6, vs placebo P = .02
[8] = GLP-2 1500 mcg s.c. 7 h after meal, N = 6, vs placebo P = .002

For `N[C@@H](CC(=O)N1CCn2c(nnc2C(F)(F)F)C1)Cc1cc(F)c(F)cc1F` [sitagliptin], the “effect on chylomicron production in human beings” value ([1]; acute) is given as “acutely reduces chylomicron production”.

For exenatide, the “effect on chylomicron secretion in human beings” value [1] is given as “reduces chylomicron secretion”.

In the case of glucagon-like peptide-2 [GLP-2], the “plasma TG area under the concentration curve in the first 3 hours (AUC0-3)” value [2, 6] is reported as 3.1 ± 0.4 mmol/L/h, the “plasma TG peak concentration at 1 hour” value [2, 6] is reported as 1.23 ± 0.20 mmol/L and the “TRL apoB-48 AUC0-3” value [2, 7] is reported as 19.3 ± 5.0 mg/L/h. For the same compound, the “TRL apoB-48 peak concentration 1 hour after administration” value [2, 7] was 9.5 ± 2.6 mg/L, the “TRL TG peak concentration at 1 hour” value ([2]; GLP-2 1500 μg s.c., n = 6, vs placebo P = .15) was 0.79 ± 0.09 mmol/L and the “TRL TG AUC0-3” value ([2]; GLP-2 1500 μg s.c., n = 6, vs placebo P = .24) was 1.9 ± 0.2 mmol/L/h. The “TRL apoB-100 mean concentration for the 10-hour kinetics study” value ([2]; GLP-2 1500 μg s.c., n = 6, vs placebo P = .5) was 74.8 ± 7.4 mg/L, the “TRL apoB-100 AUC0-3” value ([2]; GLP-2 1500 μg s.c., n = 6, vs placebo P = .95) was 216 ± 21.9 mg/L/h and the “mean plasma glucagon concentration” value ([2]; GLP-2 1500 μg s.c., pancreatic clamp, vs placebo P = .01) was 143.3 ± 14.2 pg/mL. For the same compound, the “mean plasma glucose concentration” value ([2]; GLP-2 1500 μg s.c., pancreatic clamp, vs placebo P = .049) was 8.7 ± 0.3 mmol/L, the “plasma FFA concentration, GLP-2 vs placebo” value ([2]; during kinetic study) was “no significant difference” and the “plasma insulin concentration, GLP-2 vs placebo” value ([2]; during kinetic study) was “no significant difference”. For the same compound, the “plasma glucose concentration, GLP-2 vs placebo” value [3] was “no significant difference”, the “TRL TG iAUC0-3” value [3, 8] was 0.28 ± 0.16 mmol/L/h and the “TRL retinyl palmitate iAUC0-3” value [3, 8] was 0.86 ± 0.21 µmol/L/h. The “chylomicron (Sf > 400) retinyl palmitate peak concentration at 60 minutes” value ([3]; GLP-2 1500 mcg s.c. 7 h after meal, n = 5, vs placebo P = .003) was 0.38 ± 0.06 µmol/L, the “TRL apoB-48 iAUC0-3” value ([3]; GLP-2 1500 mcg s.c. 7 h after meal, n = 6, vs placebo P = .04) was 1.45 ± 1.72 mg/L/h and the “TRL TG peak increment” value ([3]; GLP-2 1500 mcg s.c. 7 h after meal, vs placebo P = .003) was 0.42 ± 0.11. The “TRL apoB-48 peak increment” value ([3]; GLP-2 1500 mcg s.c. 7 h after meal, vs placebo P = .006) was 2.1 ± 0.8, the “GLP-2 concentration at 4 hours relative to the level at 2 hours” value [4] was “approximately half” and the “plasma total GLP-2 concentration compared with placebo” value ([4]; 2 and 4 hours after administration) was “significantly increased”. For the same compound, the “effect on postprandial plasma TG and free fatty acid (FFA) concentrations” value [5] was “increase”.
